# HCT116 bCat-KO: primary screen for growth suppressors in beta-catenin knockout HCT116 cells (colon tumor, human). HCT116 beta-catenin knockout viability, CellTiter-Glo, 60 h; stronger effect = lower value. viability, % at 10 µM. hit rate 1.5% among 140,000;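 active = viability at or under a set limit, the compound median less 4 SD, cut at about 6% in these data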;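 also: 0% = Hyamine 1622 control at 20 µM and 100% = untreated cell control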
# PTEN del growth: growth suppression of PTEN-null HCT116, primary screen, cell-based, CellTiter-Glo; HCT116 PTEN-null viability, 60 h; stronger effect = lower value; hit rate 1.2% among 140,000; viability, % at 10 µM;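 active = viability at or below a set limit, 4 SD under the median of all tested compounds, cut at about 3.7% in these data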;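 also: PTEN knockout HCT116 line with beta catenin targeted HCT116 as companion control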
# Lmaj promast: Leishmania major promastigote growth inhibition, primary screen. Leishmania major promastigotes, resazurin fluorescence viability. inhibition, % at 10 µM. hit rate 9% among 200,000; in the data active = inhibition above about 50%;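 also: promastigotes grown with compound for 44 hours at 28 °C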
# TNAP act hiacc: TNAP activators at high phosphate acceptor level, primary screen, biochemical, luminescence, uHTS; Alkaline phosphatase, tissue-nonspecific isozyme (Homo sapiens), P05186; purified TNAP, CDP-star luminescence, 1 M DEA, 30 min; stronger effect = higher value; 0 = EDTA background, 1 = DMSO-only activity; activation factor at 20 µM; 200,000 tested, under 10 active; AID 1136, 2008;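 active = activation factor at least 2 at 20 µM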
# Target sequence (P05186 whole entry, looked up): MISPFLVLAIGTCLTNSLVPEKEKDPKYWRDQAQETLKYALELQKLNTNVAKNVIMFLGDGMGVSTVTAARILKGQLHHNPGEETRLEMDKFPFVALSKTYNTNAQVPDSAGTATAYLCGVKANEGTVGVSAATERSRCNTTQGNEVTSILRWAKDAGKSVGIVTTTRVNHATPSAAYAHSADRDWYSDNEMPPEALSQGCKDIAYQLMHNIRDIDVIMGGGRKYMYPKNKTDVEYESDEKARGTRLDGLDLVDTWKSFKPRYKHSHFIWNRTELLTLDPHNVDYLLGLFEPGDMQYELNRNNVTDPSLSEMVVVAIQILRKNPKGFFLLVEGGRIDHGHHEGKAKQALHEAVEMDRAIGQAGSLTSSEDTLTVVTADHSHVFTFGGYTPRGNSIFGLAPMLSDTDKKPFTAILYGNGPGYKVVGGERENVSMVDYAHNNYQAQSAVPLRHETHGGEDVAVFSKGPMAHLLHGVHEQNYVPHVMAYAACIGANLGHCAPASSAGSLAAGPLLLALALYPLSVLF
#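 Measured by: Luminescent substrate turnover signal | Test system: Human TNAP | Input: TNAP 1/800 final | Dosing: 20 µM single point | Schedule: 30 min, room temperature | Controls: EDTA wells as negative control, DMSO wells as positive control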
# TNAP inh hi DEA: human TNAP enzyme inhibitors, primary screen, biochemical, luminescent, high phosphate acceptor level, uHTS | Alkaline phosphatase, tissue-nonspecific isozyme (Homo sapiens), P05186 | purified TNAP, CDP-star luminescence, 1 M DEA | inhibition, % at 20 µM | hit rate 0.03% among 200,000 | AID 1135, 2008;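 active = over 50% inhibition of tissue-nonspecific alkaline phosphatase at 20 µM in the single-dose screen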;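 also: plate controls were DMSO wells for no effect and EDTA-quenched wells as full inhibition for full effect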
# TNAP inh no acc: human TNAP enzyme inhibitors, primary screen, biochemical, luminescent, no phosphate acceptor, uHTS. purified TNAP, CDP-star luminescence, 30 min. inhibition, % at 20 µM. hit rate 0.26% among 200,000. AID 1012, 2008. Alkaline phosphatase, tissue-nonspecific isozyme (Homo sapiens), P05186;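 active = tissue-nonspecific alkaline phosphatase inhibition above about 50% at 20 µM in the single-dose screen, limit read from the data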;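 also: 0% = DMSO negative control and 100% = EDTA positive control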
# The depositor's hits bear a star; nt = not tested or not shown. Most compounds without a hit are left out; they make up all but 9.6% or so of the library.
SMILES,HCT116 bCat-KO,PTEN del growth,Lmaj promast,TNAP act hiacc,TNAP inh hi DEA,TNAP inh no acc
O=C(COC(=O)C1CCCC1)NCc1ccc(Cl)cc1,nt,nt,-8,1,2,-2
COc1cccc(NC(=O)CC2COc3ccccc3O2)c1 (stereo not given),96,102,57*,1,-4,-11
CSC1=NCCN1C(=O)C12CC3CC(CC(C3)C1)C2,nt,nt,51*,1,0,-4
CCN1C/C(=C/c2cccc([N+](=O)[O-])c2)C(=O)/C(=C/c2cccc([N+](=O)[O-])c2)C1,1.7*,1.6*,100*,1.1,-5,-10
Cc1cc(C)c(C(=O)COC(=O)CCNS(=O)(=O)c2c(Cl)cccc2Cl)cc1C,100,106,74*,1.1,-6,-8
COC(=O)c1cc(NC(=O)c2ccccc2F)cc(C(=O)OC)c1,nt,nt,-1,1,-3,3
CCNc1nc(N)nc(Oc2ccc(OCCOc3ccc(Cl)cc3Cl)nn2)n1,91,92,98*,1.1,-6,-12
COc1cc(OC)nc(-n2ncc(Br)c(Br)c2=O)n1,1.6*,1.4*,100*,1,-1,-6
Cc1ccnc(N2C(=O)c3cccc4c([N+](=O)[O-])ccc(c34)C2=O)c1,1.2*,1.3*,100*,1,2,1
COc1cccc(C(c2nnnn2CC2CCCO2)N2CCN(C(=O)c3ccco3)CC2)c1OC (stereo not given),nt,nt,-1,1.1,-6,-8
COc1ccc(-c2oc(NC(=O)c3ccc(C)cc3)c(C#N)c2-c2ccc(OC)cc2)cc1,93,89,24,1,0,-3
COc1ccc(-c2cc(C(=O)N/N=C/c3sccc3C)c3ccccc3n2)c(OC)c1,46,42,79*,1.1,-9,4
COc1ccc(NC(=O)c2cc3c(Cl)nc4ccccc4c3s2)cc1OC,41,15,-4,1,2,-6
CCCCCC(=O)N/N=C(\C)c1ccccn1,4.3*,5,93*,1,-1,-10
CCN1CCN(C(=O)c2cnn3c(C(F)F)cc(-c4ccc(C)cc4)nc23)CC1,62,64,98*,1,-1,-2
CCCCOc1ncnc2c1[nH]c1ccc(OCC)cc12,100,105,12,1,1,-2
Cc1nn(C)c(C)c1S(=O)(=O)N1CCCC(C(=O)NCCc2ccc(Cl)cc2)C1 (stereo not given),99,96,-10,1,0,-14
CN1CCN(C(=S)c2cn(Cc3ccccc3)c3ccccc23)CC1,nt,nt,22,1,-4,-12
CCCOC(=O)CCCCCCCCC(O)CN1CCCCC1 (stereo not given),nt,nt,-1,1,1,-3
COC(=O)c1ccc(OC(=O)c2ccccc2F)cc1,100,103,-6,0.9,6,-61
CCC(CC)c1nnc(NC(=O)[C@@H](NC(=O)c2cccc(C)c2)C(C)C)s1,80,67,-1,1,-1,-3
O=C(NCCNC(=O)c1cc(OCC(F)(F)F)ccc1OCC(F)(F)F)Nc1ccc(OC(F)(F)F)cc1,59,63,-1,1,0,6
COc1ccc(OC)c(Nc2nc(-c3sc(NC(=O)c4ccccc4)nc3C)cs2)c1,64,41,-1,1,-3,-8
COc1cc(OC)c2nc(C)c3c(c2c1)N(c1ccc(O)cc1)CC3,4.5*,5,99*,1,-4,-10
CC(C)C(=O)N1CCN(c2ccc(NC(=O)c3ccc(Br)o3)cc2)CC1,105,95,0,1,-5,-14
SMILES,HCT116 bCat-KO,PTEN del growth,Lmaj promast,TNAP act hiacc,TNAP inh hi DEA,TNAP inh no acc
CCN(Cc1ccccc1)c1ccc(/C=N/NC(=O)c2cccc(S(=O)(=O)N3CCOCC3)c2)cc1,36,43,91*,1.1,-9,-8
CCOc1ccc2[nH]c(=O)c(CN(CC3COCCO3)C(=O)c3ccc(C)cc3)cc2c1 (stereo not given),nt,nt,93*,1,-5,0
O=C1c2cccc3c([N+](=O)[O-])ccc(c23)C(=O)N1Cc1cccnc1,nt,nt,100*,1,-3,-6
Cc1cc(C2=NNC(=NC3CC3)SC2)c(C)n1-c1ccccc1,43,23,18,1,0,-14
O=S(=O)(Nc1ncccn1)c1ccc(NC(=S)NCCc2ccccc2)cc1,nt,nt,-10,1,-4,-10
CCOC(=O)c1sc(NC(=O)CSc2n[nH]c(-c3ccc(Cl)cc3Cl)n2)c(C#N)c1C,75,78,-13,0.6,37,96*
O=C(Nc1ccc(Cl)cc1)N1CCCN(Cc2ccc(F)cc2)C1,0.6*,0.7*,92*,1,-1,-12
O=C(CN1CCN(C/C=C/c2ccccc2)CC1)Nc1cc([N+](=O)[O-])ccc1Cl,86,95,56*,1.1,-8,0
Nc1nc2sc3c(c2c(=O)s1)CCCC3,97,99,17,1.1,-6,-3
NC(=O)c1ccccc1NC(=S)NC(=O)CCc1ccccc1,17,16,-6,1,2,2
C=CCOc1ccccc1CNCCCN1CCOCC1,90,87,0,1,-1,-9
CC(C)c1nc(SCC(=O)NCc2ccccc2)n[nH]1,93,96,-2,1,-2,-3
FC(F)(F)c1cc(-c2ccco2)nc2ncnn12,96,104,-2,1,1,-2
CC1=CC(C)(C)N(S(=O)(=O)c2ccc(C)cc2)c2cc(C)ccc21,11,14,99*,1.1,-10,-1
CC1=C(C(=O)OCCNC(=O)c2ccccc2O)C(c2ccccc2[N+](=O)[O-])C(C(=O)OCC2CCCO2)=C(C)N1 (stereo not given),63,60,93*,1.1,-7,-6
COc1ccc(C(CC(=O)NCc2ccco2)c2ccc(F)cc2)cc1 (stereo not given),86,83,9,1.1,-6,-11
CCOC(=O)c1c(NC(=O)CN2C(=O)CN(C)C2=O)sc(C)c1C,nt,nt,6,1,-4,1
CC(=O)Oc1ccc(-c2ccc(C(=O)Nc3cccc(S(=O)(=O)N4CCOCC4)c3)cc2)cc1,nt,nt,15,1,-1,0
Cc1ccc(NC(=O)/C=C/c2cccc(C(F)(F)F)c2)cc1,95,87,-2,1,-4,-12
COC(=O)C(N)Cc1ccc(O)c(O)c1 (stereo not given),54,47,-4,1,4,47
Cc1cc(C)c2[nH]c(=O)c(C(c3nnnn3Cc3ccc4c(c3)OCO4)N3CCC(C)CC3)cc2c1 (stereo not given),67,63,76*,1,0,-3
Nc1ncc(Br)cc1S(=O)(=O)NCCC(=O)Nc1cccc(Cl)c1,89,88,64*,1.1,-6,-12
COc1ccc(-c2cc(C(F)(F)F)nc(SCC(=O)NCc3cccs3)n2)cc1OC,87,82,9,0.9,7,-8

# High-throughput results: PubChem, several laboratories
